# According to ChEMBL document CHEMBL3853309, “Lovastatin Analogues from the Soil-Derived Fungus Aspergillus sclerotiorum PSU-RSPG178” (J Nat Prod, 2016):
# Calls of active or inactive are those of the source. The calls are words filed in the database; no cut-off is given here.
# Experiments:
# [1] = Cytotoxicity against human MCF7 cells by resazurin microplate assay; assay type: functional, cell-based
# Method in brief: (§1)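 KB and MCF-7 cells assayed by resazurin microplate method; positive controls ellipticine and doxorubicin for KB, doxorubicin and tamoxifen for MCF-7.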
# [2] = Cytotoxicity against human KB cells by resazurin microplate assay; assay type: functional, cell-based; method in brief: as §1
# [3] = Cytotoxicity against African green monkey Vero cells; assay type: toxicity, cell-based; conditions: African green monkey (Chlorocebus sabaeus)
# Method in brief: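 Vero (African green monkey kidney fibroblast) cells tested in triplicate by the Hunt et al. method; ellipticine positive control.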
# [4] = biological target: T1, 3-hydroxy-3-methylglutaryl-coenzyme A reductase (Homo sapiens) (UniProt P04035); assay: Inhibition of human HMGR catalytic domain at 200 uM using HMG-CoA as substrate measured every 20 secs for 10 mins relative to control
# T1 sequence (whole entry): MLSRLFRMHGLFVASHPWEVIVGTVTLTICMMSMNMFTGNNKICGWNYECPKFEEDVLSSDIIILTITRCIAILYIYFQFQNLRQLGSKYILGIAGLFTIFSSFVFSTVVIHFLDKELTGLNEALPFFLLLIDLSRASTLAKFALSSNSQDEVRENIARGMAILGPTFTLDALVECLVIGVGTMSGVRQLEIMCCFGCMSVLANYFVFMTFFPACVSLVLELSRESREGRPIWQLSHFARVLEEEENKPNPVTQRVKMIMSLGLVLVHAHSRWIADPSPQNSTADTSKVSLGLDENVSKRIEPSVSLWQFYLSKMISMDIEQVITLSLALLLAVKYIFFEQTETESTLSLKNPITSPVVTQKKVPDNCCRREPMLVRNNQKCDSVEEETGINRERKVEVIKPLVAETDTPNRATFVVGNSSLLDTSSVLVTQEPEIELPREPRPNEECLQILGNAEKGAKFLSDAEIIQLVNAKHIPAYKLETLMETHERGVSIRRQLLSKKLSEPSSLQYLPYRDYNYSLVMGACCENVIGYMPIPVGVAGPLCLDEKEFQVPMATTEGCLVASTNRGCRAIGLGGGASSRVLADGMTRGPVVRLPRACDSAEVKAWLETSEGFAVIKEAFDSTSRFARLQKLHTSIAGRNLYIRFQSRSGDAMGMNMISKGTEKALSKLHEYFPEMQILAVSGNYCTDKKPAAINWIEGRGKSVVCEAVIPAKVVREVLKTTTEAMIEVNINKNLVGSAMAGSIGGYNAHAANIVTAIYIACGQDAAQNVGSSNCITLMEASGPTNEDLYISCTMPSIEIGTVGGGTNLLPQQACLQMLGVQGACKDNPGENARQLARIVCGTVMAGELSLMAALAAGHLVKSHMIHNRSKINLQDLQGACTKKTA
# Method in brief: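 Sigma HMG-CoA reductase kit, modified: 1× assay buffer, NADPH, HMG-CoA (800 μM final), test compound at 200 μM final; reaction started by adding human HMGR catalytic domain (0.6 μM final) at 37 °C. NADPH oxidation followed at 340 nm for 10 min, 20 s intervals.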
# [5] = biological target: T1, 3-hydroxy-3-methylglutaryl-coenzyme A reductase (Homo sapiens); assay: Binding affinity to human HMGR catalytic domain at 50 uM in presence of 800 to 3200 uM HMG-CoA as substrate measured every 20 secs for 10 mins
# Method in brief: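 Direct-interaction test: compound at 50 μM with HMG-CoA at 800, 1600 and 3200 μM, plus NADPH and human HMGR catalytic domain at 37 °C. Activity read at 340 nm for 10 min at 20 s intervals, reported as percent inhibition versus untreated control; n = 3.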
# Plasmodium falciparum = assay: Antimalarial activity against multi-drug-resistant Plasmodium falciparum K1 by microculture radioisotope technique; assay type: functional
# Method in brief: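 Parasite: P. falciparum K1 (multidrug-resistant). Growth inhibition read by a microculture radioisotope method adapted from a published protocol. Dihydroartemisinine and mefloquine served as reference standards.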
# [6] = biological target: T1, 3-hydroxy-3-methylglutaryl-coenzyme A reductase (Homo sapiens); conditions: 1 uM
# [7] = biological target: T2, 3-hydroxy-3-methylglutaryl-coenzyme A reductase (Homo sapiens, UniProt P04035); assay: Inhibition of human HMGR catalytic domain using 800 uM HMG-CoA as substrate measured every 20 secs for 10 mins
# T2 sequence (P04035 whole entry): T1 sequence (whole entry)
# Method in brief: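 Dose-response format of the kit assay: 1× buffer, NADPH, 800 μM HMG-CoA, graded compound concentrations, human HMGR catalytic domain 0.6 μM final added to start at 37 °C.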
Compound,IC50 [1] [µM],IC50 [2] [µM],IC50 [3] [µM],inhibition [4] [%],other results
CC/C(=C(\c1ccccc1)c1ccc(OCCN(C)C)cc1)c1ccccc1 [TAMOXIFEN],6.99,,,,
Cc1c2ccncc2c(C)c2c1[nH]c1ccccc12 [ELLIPTECINE],,2.03,1,,
CC[C@H](C)C(=O)O[C@H]1C[C@@H](C)C=C2C=C[C@H](C)[C@H](CC[C@@H]3C[C@@H](O)CC(=O)O3)[C@H]21 [LOVASTATIN],,15.6,2.2,42,Activity [5]: Active
"O[C@@H](c1cc(C(F)(F)F)nc2c(C(F)(F)F)cccc12)[C@H]1CCCCN1 [(S,R)-MEFLOQUINE]",,,,,IC50 (Plasmodium falciparum): 0.0269 µM
CC[C@H](C)C(=O)O[C@H]1C[C@@H](C)[C@H](OC(C)=O)C2=C[C@@H](OC(C)=O)[C@H](C)[C@H](CC[C@@H]3CC=CC(=O)O3)[C@H]21,74.7,19.8,8.4,20.4,
CC[C@H](C)C(=O)O[C@H]1C[C@H](O)C=C2C=C[C@H](C)[C@H](CC[C@@H](O)C[C@@H](O)CC(=O)O)[C@H]21,,,,,inhibition [6]: 90.4%
CC[C@H](C)C(=O)O[C@H]1C[C@@H](C)[C@H](O)C2=C[C@@H](O)[C@H](C)[C@H](CC[C@@H]3CC=CC(=O)O3)[C@H]21,,31.6,40,50,IC50 [7]: 387 µM; Activity [5]: Active
COc1cccc2c1C(=O)c1c(O)c3c(c(O)c1C2=O)C[C@@](O)(C(=O)CO)C[C@@H]3O[C@H]1C[C@H](N)[C@H](O)[C@H](C)O1 [DOXORUBICIN],6.75,,,,
CC[C@H](C)C(=O)O[C@H]1C[C@@H](C)C=C2C=C[C@H](C)[C@H](CC[C@@H]3CC=CC(=O)O3)[C@H]21,57.3,20.1,8.1,8.4,
C[C@H]1[C@@H](O)O[C@@H]2O[C@@]3(C)CC[C@H]4[C@H](C)CC[C@@H]1[C@@]24OO3 [ARTENIMOL],,,,,IC50 (Plasmodium falciparum): 0.0023 µM
CC[C@H](C)C(=O)O[C@H]1C[C@@H](C)C[C@@H]2C=C[C@H](C)[C@H](CC[C@@H]3CC=CC(=O)O3)[C@@H]12,,15.2,14.5,17.2,
